ChEMBL document CHEMBL4028818, “Tricyclic 4,4-dimethyl-3,4-dihydrochromeno[3,4-d]imidazole derivatives as microsomal prostaglandin E2 synthase-1 (mPGES-1) inhibitors: SAR and in vivo efficacy in hyperalgesia pain model” (Bioorg Med Chem Lett, 2017)

Experiments:
Prostaglandin E synthase [1] = target: T1, Prostaglandin E synthase (Homo sapiens, UniProt O14684); experiment: Inhibition of recombinant human mPGES-1 expressed in CHO cells assessed as reduction in PGE2 formation using PGH2 a substrate preincubated for 10 mins followed by substrate addition measured after 1 min; assay type: cell-based
T1 sequence (O14684 whole entry): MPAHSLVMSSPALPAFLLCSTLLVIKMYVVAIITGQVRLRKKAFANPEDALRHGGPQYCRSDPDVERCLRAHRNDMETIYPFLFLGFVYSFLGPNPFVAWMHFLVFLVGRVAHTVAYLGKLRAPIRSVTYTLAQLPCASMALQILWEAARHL
How it was run: (§1)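 mPGES-1 enzyme inhibition. % inhibition values are means of two experiments in duplicate. IC50 values were derived from graphs of at least two experiments in duplicate.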

Prostaglandin E synthase [2] = target: T1, Prostaglandin E synthase; experiment: Inhibition of mPGES-1 in human A549 cells assessed as decrease in IL1beta induced PGE2 release preincubated for 30 mins followed by IL-1beta addition after 16 to 20 hrs by HTRF method; assay type: cell-based
[3] = Metabolic stability in Guinea pig liver microsomes assessed as parent compound remaining at 1 uM after 60 mins in presence of NADPH by LC/MS/MS analysis; assay type: ADME, Cavia porcellus, microsome; conditions: read-out: Stability
How it was run: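 Compound at 1.0 µM was incubated with liver microsomes (1.0 mg/mL protein) at 37 °C for 60 min. Samples were analysed by LC/MS/MS as % parent remaining. Run in triplicate.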

CYP2D6 = CYP2D6 (Homo sapiens, UniProt P10635); experiment: (§2) Inhibition of CYP2D6 in human liver microsomes at 10 uM measured after 20 mins in presence of NADPH by LC/MS/MS analysis relative to control; assay type: ADME; conditions: liver microsomes
Sequence of CYP2D6 (P10635 whole entry, canonical isoform): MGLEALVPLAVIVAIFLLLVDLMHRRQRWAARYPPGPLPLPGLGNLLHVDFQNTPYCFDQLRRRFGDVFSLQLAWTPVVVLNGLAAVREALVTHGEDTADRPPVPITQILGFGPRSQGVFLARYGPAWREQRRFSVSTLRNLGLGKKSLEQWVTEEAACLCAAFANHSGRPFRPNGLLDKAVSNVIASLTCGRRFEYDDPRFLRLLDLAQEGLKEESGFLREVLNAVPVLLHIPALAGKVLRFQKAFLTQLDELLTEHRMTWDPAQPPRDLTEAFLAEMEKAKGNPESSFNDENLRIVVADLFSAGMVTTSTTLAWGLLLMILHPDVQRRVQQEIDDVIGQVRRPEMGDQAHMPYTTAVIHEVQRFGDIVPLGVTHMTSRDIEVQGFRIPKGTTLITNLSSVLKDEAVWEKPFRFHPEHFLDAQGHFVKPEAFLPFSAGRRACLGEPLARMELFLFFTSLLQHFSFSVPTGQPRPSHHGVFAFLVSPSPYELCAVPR
How it was run: (§3)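 CYP isoforms 1A2, 2D6, 3A4, 2C9 and 2C19 were tested at 1 and 10 µM. Results are % inhibition compared with a no-inhibitor control, run in triplicate.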

[4] = Clearance in Sprague-Dawley rat at 5 mg/kg, iv administered as single bolus dose; assay type: ADME, organism-based; conditions: in vivo
How it was run: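 Male Sprague-Dawley rats were dosed i.v. in a vehicle of 20% NMP + 20% ethanol + 60% PEG 200. T1/2, CL and Vz were derived. Values are mean ± SD, n = 3.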

[5] = Oral bioavailability in Sprague-Dawley rat at 10 mg/kg; assay type: ADME, organism-based; conditions: in vivo
How it was run: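 Male Sprague-Dawley rats were dosed orally as a 0.5% methylcellulose suspension. Cmax, AUC0-24, Tmax, T1/2 and %F were determined. Values are mean ± SD, n = 3.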

CYP2C19 = CYP2C19 (Homo sapiens, UniProt P33261); experiment: Inhibition of CYP2C19 in human liver microsomes at 10 uM measured after 40 mins in presence of NADPH by LC/MS/MS analysis relative to control; assay type: ADME; how it was run: as §3
Sequence of CYP2C19 (P33261 whole entry): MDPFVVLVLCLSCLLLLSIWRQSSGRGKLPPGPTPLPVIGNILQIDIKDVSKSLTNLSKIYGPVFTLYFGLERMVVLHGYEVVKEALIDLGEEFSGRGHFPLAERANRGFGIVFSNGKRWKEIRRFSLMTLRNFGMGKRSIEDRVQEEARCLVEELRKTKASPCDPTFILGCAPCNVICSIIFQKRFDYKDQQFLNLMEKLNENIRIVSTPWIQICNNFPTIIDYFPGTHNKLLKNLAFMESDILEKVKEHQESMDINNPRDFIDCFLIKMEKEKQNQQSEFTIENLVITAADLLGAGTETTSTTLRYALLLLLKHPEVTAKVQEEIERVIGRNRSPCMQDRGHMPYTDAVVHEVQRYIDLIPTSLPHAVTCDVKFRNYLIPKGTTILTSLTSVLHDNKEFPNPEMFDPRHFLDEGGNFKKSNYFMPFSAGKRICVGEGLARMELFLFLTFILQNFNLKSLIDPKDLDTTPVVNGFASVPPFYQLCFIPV

Cavia porcellus [6] = experiment: Analgesic activity in Dunkin Hartley guinea pig hyperalgesia pain model assessed as inhibition of LPS-induced thermal hyperalgesia at 100 mg/kg, po qd administered 4 hrs prior to LPS stimulation measured after 4.5 hrs by plantar test relative to control; assay type: functional
How it was run: (§4)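 LPS was injected into the guinea pig plantar to induce thermal hyperalgesia, and compound was given orally. Response is expressed as % hyperalgesia, with a saline-injected naive group as 0% and the vehicle-treated LPS group as 100%. Values are mean ± SEM, n = 8 per dose group.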

[7] = Plasma concentration in Dunkin Hartley guinea pig model of LPS-induced thermal hyperalgesia pain at 100 mg/kg, po qd measured 7 hrs post dose by LC/MS/MS analysis; assay type: ADME, organism-based, Cavia porcellus
How it was run: (§5)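 In the guinea pig LPS thermal hyperalgesia model, plasma and CSF drug levels were measured at the pharmacodynamic time point after oral dosing. Concentrations are means of n = 8 animals per dose group.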

[8] = Drug uptake in CSF of Dunkin Hartley guinea pig model of LPS-induced thermal hyperalgesia pain at 100 mg/kg, po qd measured 7 hrs post dose by LC/MS/MS analysis; assay type: ADME, organism-based, Cavia porcellus, Cerebrospinal fluid; conditions: read-out: Drug uptake; how it was run: as §5
[9] = target: T2, Prostaglandin E synthase (Homo sapiens) (UniProt O14684); experiment: Inhibition of recombinant human mPGES-1 expressed in CHO cells assessed as reduction in PGE2 formation at 1 uM using PGH2 a substrate preincubated for 10 mins followed by substrate addition measured after 1 min relative to control; assay type: cell-based; how it was run: as §1
T2 sequence (whole entry): T1 sequence (O14684 whole entry)

[10] = target: T2, Prostaglandin E synthase (Homo sapiens); experiment: Inhibition of recombinant human mPGES-1 expressed in CHO cells assessed as reduction in PGE2 formation at 10 uM using PGH2 a substrate preincubated for 10 mins followed by substrate addition measured after 1 min relative to control; assay type: cell-based; how it was run: as §1
Cytochrome P450 2D6 = Cytochrome P450 2D6 (Homo sapiens, UniProt P10635); experiment: as §2; assay type: ADME; conditions: microsomes, 20 min, 10 µM; how it was run: as §3
Sequence of Cytochrome P450 2D6 (P10635 whole entry): as the sequence (P10635 whole entry, canonical isoform) above

[11] = Cmax in Guinea pig at 100 mg/kg, po; assay type: ADME, organism-based, Cavia porcellus; set-up: dose 100 mg/kg, route oral; conditions: in vivo
How it was run: (§6)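 Single oral dose given to guinea pigs as a 0.5% methylcellulose suspension. Values are mean ± SD, n = 3.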

[12] = AUC (0 to 24 hrs) in Guinea pig at 100 mg/kg, po; assay type: ADME, organism-based, Cavia porcellus; set-up: time < 24 hr, dose 100 mg/kg, route oral; conditions: in vivo; how it was run: as §6
[13] = Tmax in Guinea pig at 100 mg/kg, po; assay type: ADME, organism-based, Cavia porcellus; conditions: in vivo; how it was run: as §6
COX2 [14] = target: T3, COX2 (Homo sapiens, UniProt P35354); experiment: Inhibition of recombinant human N-terminal His-tagged COX2 expressed in baculovirus infected Sf21 insect cells assessed as decrease in PGE2 release at 1 uM using arachidonic acid as substrate preincubated for 15 mins followed by arachidonic acid addition measured after 5 mins relative to control; conditions: probe arachidonic acid
T3 sequence (P35354 whole entry): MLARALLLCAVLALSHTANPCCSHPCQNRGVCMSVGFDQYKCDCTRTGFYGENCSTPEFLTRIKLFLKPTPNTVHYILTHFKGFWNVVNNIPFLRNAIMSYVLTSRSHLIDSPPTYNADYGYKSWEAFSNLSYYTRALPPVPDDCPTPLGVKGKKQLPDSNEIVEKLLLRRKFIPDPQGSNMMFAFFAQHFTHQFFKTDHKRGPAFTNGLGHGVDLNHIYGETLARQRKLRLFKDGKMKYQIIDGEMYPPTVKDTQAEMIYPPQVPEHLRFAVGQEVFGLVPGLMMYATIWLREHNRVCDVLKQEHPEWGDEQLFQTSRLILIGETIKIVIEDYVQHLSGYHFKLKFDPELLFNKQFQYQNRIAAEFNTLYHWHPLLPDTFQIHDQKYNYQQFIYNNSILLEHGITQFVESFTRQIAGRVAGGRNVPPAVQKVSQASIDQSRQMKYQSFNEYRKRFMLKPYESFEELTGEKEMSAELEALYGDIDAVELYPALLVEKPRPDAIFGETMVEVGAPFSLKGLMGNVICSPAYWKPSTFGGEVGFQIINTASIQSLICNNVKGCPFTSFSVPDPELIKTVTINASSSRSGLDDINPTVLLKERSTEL

COX2 [15] = target: T3, COX2; experiment: Inhibition of recombinant human N-terminal His-tagged COX2 expressed in baculovirus infected Sf21 insect cells assessed as decrease in PGE2 release at 10 uM using arachidonic acid as substrate preincubated for 15 mins followed by arachidonic acid addition measured after 5 mins relative to control; conditions: probe arachidonic acid
Cavia porcellus [16] = experiment: Analgesic activity in Dunkin Hartley guinea pig hyperalgesia pain model assessed as inhibition of LPS-induced thermal hyperalgesia at 200 mg/kg, po qd administered 4 hrs prior to LPS stimulation measured after 4.5 hrs by plantar test relative to control; assay type: functional; how it was run: as §4
[17] = Plasma concentration in Dunkin Hartley guinea pig model of LPS-induced thermal hyperalgesia pain at 200 mg/kg, po qd measured 7 hrs post dose by LC/MS/MS analysis; assay type: ADME, organism-based, Cavia porcellus; how it was run: as §5

IC50 (Prostaglandin E synthase [1])	IC50 (Prostaglandin E synthase [2])	remaining at 1 h, 1 µM [3]	inhibition at 20 min, 10 µM (CYP2D6)	clearance [4]	bioavailability [5]	inhibition at 40 min, 10 µM (CYP2C19)	concentration at 7 h [7]	concentration at 7 h [8]	inhibition [9]	inhibition [10]	inhibition (INH) (Cytochrome P450 2D6)	Cmax [11]	AUC(0-t) at 24 h [12]	Tmax [13]	inhibition at 5 min, 1 µM (COX2 [14])	inhibition at 5 min, 10 µM (COX2 [15])	concentration at 7 h [17]	SMILES	inhibition in vivo at 100 mg/kg (Cavia porcellus [6])	inhibition in vivo at 200 mg/kg (Cavia porcellus [16])
36.3 nM	839 nM	73%	26.6%	11.1 mL/min/kg	85%	17 to 26%	13.8 µM	0.00263 µM	–	–	–	–	–	–	–	–	–	CC1(C)Oc2cc(C#Cc3cc(Cl)ccc3F)ccc2-c2[nH]c(-c3c(F)cccc3Cl)nc21	26%	–
56.9 nM	840 nM	80%	–	3.63 mL/min/kg	33%	27.2%	–	–	97.9%	91.8%	Not Active	803 ng/mL	13400 ng·h/mL	24 h	2.37%	24.2%	7.5 to 7.54 µM	CC1(C)Oc2cc(-c3cccc(OC(F)(F)F)c3)ccc2-c2[nH]c(-c3c(F)cccc3Cl)nc21	–	38%
